Source: ChEMBL document CHEMBL1806428, “Design and synthesis of spiro derivatives of parthenin as novel anti-cancer agents” (Eur J Med Chem, 2011)
The source made the active and inactive calls. The calls are words filed in the database; no cut-off is given here.

How the values were obtained:
SW-620 [1] = assay: Induction of apoptosis in human SW620 cells assessed as DNA fragmentation at 100 uM after 24 hrs by gel electrophoresis; type: functional, cell-based
Outline: (§1)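 SW-620 cells (2 × 10^6 per 60 mm plate) treated for 24 h at 10, 50 or 100. Pellets lysed in 10 mM EDTA, 50 mM Tris pH 8.0, 0.5% SDS and proteinase K 0.5 mg/mL at 50 °C for 1 h. DNA heated briefly to 70 °C and run on 1.5% agarose at 50 V for 2–3 h. Untreated cells served as control; camptothecin as positive control.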

SW-620 [2] = assay: Induction of apoptosis in human SW620 cells assessed as blockage of G1-phase at 50 uM after 24 hrs using propidium iodide staining by flow cytometry; type: functional, cell-based
Mus musculus [3] = assay: Toxicity in Swiss albino mouse transplanted with EAC cells assessed as mortality at 200 mg/kg, ip administered for 9 days measured on day 3rd; type: organism-based, Ehrlich; set-up: dose 200 mg/kg, route intraperitoneal; conditions: in vivo, 216 h
Outline: (§2)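 EAC ascites model: mice of the same sex, 20 ± 3 g, injected intraperitoneally with 1 × 10^7 cells from a donor bearing 8–10 day old ascites tumor (day 0). Randomised the next day, 7 per test group and 10 controls. Doses were suspended in 1% gum acacia and given i.p. for nine consecutive days; controls received saline 0.2 mL i.p. On day 12, ascitic fluid volume and tumor cell count were measured, and % inhibition was calculated from cell number versus control.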

[4] = Antitumor activity against mouse EAC cells transplanted in Swiss albino mouse assessed as tumor growth inhibition at 10 mg/kg, ip administered for 9 days (reference value: 4.57+/-0.39 mL); type: functional; conditions: Ehrlich, 216 h, route intraperitoneal, read-out: GI; outline: as §2
SW-620 [5] = assay: Cell cycle arrest in human SW620 cells assessed as increase in sub-G1 DNA content at 1 uM after 24 hrs using propidium iodide staining by flow cytometry (reference value: 3.45%); type: functional
Ehrlich [6] = assay: Antitumor activity against mouse EAC cells transplanted in Swiss albino mouse assessed as decrease in tumor cells in ascetic fluid at 10 mg/kg, ip administered for 9 days (reference value: 4.57+/-0.39 mL); type: functional, organism-based; set-up: dose 10 mg/kg; outline: as §2
[7] = Antitumor activity against mouse EAC cells transplanted in Swiss albino mouse assessed as decrease in astic fluid volume at 10 mg/kg, ip administered for 9 days (reference value: 4.57+/-0.39 mL); type: functional, Ehrlich; conditions: route intraperitoneal; outline: as §2
[8] = Antitumor activity against mouse Ehrlich Ascites tumor xenografted in Swiss albino mouse assessed as decrease in tumor weight at 50 mg/kg, ip administered for 9 days (reference value: 1708+/-51.07 mg); type: functional; conditions: route intraperitoneal
[9] = biological target: Transcription factor p65 (Homo sapiens) (UniProt Q04206); assay: Inhibition of NF-kappaB p65 subunit transcriptional activity in human SW620 cells at 5 uM by Western blot analysis; type: cell-based; conditions: SW-620
Outline: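 SW-620 cells (5 × 10^6) exposed to 5 for the indicated times. Washed in ice-cold PBS, lysed in Hepes pH 7.9 buffer with KCl, EDTA, EGTA, DTT, PMSF, NaF, vanadate and protease inhibitors, then NP-40 0.5%. Cytosol taken after 8000 × g. Nuclear fraction extracted with 20% glycerol and 0.4 M KCl on ice for 30 min, spun at 13,000 × g. NF-κB assessed by western blot.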

Ehrlich [10] = assay: Antitumor activity against mouse EAC cells transplanted in Swiss albino mouse assessed as decrease in tumor cells in ascetic fluid at 50 mg/kg, ip administered for 9 days (reference value: 4.57+/-0.39 mL); type: functional, organism-based; set-up: dose 50 mg/kg
[11] = Antitumor activity against mouse EAC cells transplanted in Swiss albino mouse assessed as tumor growth inhibition at 100 mg/kg, ip administered for 9 days (reference value: 4.57+/-0.39 mL); type: functional; conditions: Ehrlich, 216 h, route intraperitoneal, read-out: GI
[12] = Antitumor activity against mouse Ehrlich Ascites tumor xenografted in Swiss albino mouse assessed as decrease in tumor weight at 25 mg/kg, ip administered for 9 days (reference value: 1708+/-51.07 mg); type: functional; conditions: route intraperitoneal
Ehrlich [13] = assay: Antitumor activity against mouse EAC cells transplanted in Swiss albino mouse assessed as decrease in tumor cells in ascetic fluid at 25 mg/kg, ip administered for 9 days (reference value: 4.57+/-0.39 mL); type: functional, organism-based; set-up: dose 25 mg/kg
[14] = Antitumor activity against mouse Ehrlich Ascites tumor xenografted in Swiss albino mouse assessed as tumor growth inhibition at 50 mg/kg, ip administered for 9 days measured on day 13; type: functional; conditions: route intraperitoneal, read-out: GI
SW-620 [15] = assay: Cell cycle arrest in human SW620 cells assessed as increase in sub-G1 DNA content at 5 uM after 24 hrs using propidium iodide staining by flow cytometry (reference value: 3.45%); type: functional
Ehrlich [16] = assay: Antitumor activity against mouse EAC cells transplanted in Swiss albino mouse assessed as decrease in tumor cells in ascetic fluid at 100 mg/kg, ip administered for 9 days (reference value: 4.57+/-0.39 mL); type: functional, organism-based; set-up: dose 100 mg/kg
Ehrlich [17] = assay: Antitumor activity against mouse EAC cells transplanted in ip dosed Swiss albino mouse assessed as tumor growth inhibition administered for 9 days; type: functional, organism-based; outline: as §2
Mus musculus [18] = assay: Antitumor activity against mouse Ehrlich Ascites tumor xenografted in ip dosed Swiss albino mouse assessed as tumor growth administered for 9 days; type: functional, organism-based
SW-620 [19] = assay: Cytotoxicity against human SW620 cells assessed as cell growth after 48 hrs by sulforhodamine B assay; type: functional, cell-based; conditions: Homo sapiens, SW-620, 48 h
Outline: (§3)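 Log-phase cells seeded at 10^4/well and allowed to attach for 24 h at 37 °C, 5% CO2. Exposed for 48 h to 0.1–100 (1:10 serial dilutions), four replicate wells per condition. Fixed with cold 50% TCA for 1 h at 4 °C, stained with sulforhodamine B, dye dissolved in Tris, OD read at 540 nm. Blank-subtracted growth expressed relative to untreated cells (100%); IC50 reported.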

DU-145 = assay: Cytotoxicity against human DU145 cells assessed as cell growth after 48 hrs by sulforhodamine B assay; type: functional, cell-based; conditions: Homo sapiens, DU-145, 48 h; outline: as §3
[20] = Antitumor activity against mouse Ehrlich Ascites tumor xenografted in Swiss albino mouse assessed as tumor growth inhibition at 25 mg/kg, ip administered for 9 days measured on day 13; type: functional; conditions: route intraperitoneal, read-out: GI
[21] = Antitumor activity against mouse Ehrlich Ascites tumor xenografted in Swiss albino mouse assessed as tumor growth inhibition at 10 mg/kg, ip administered for 9 days measured on day 13; type: functional; conditions: route intraperitoneal, read-out: GI
SW-620 [22] = assay: Induction of apoptosis in human SW620 cells assessed as DNA fragmentation at 50 uM after 24 hrs by gel electrophoresis; type: functional, cell-based; outline: as §1
SW-620 [23] = assay: Cell cycle arrest in human SW620 cells assessed as increase in sub-G1 DNA content at 10 uM after 24 hrs using propidium iodide staining by flow cytometry (reference value: 3.45%); type: functional
PC-3 = assay: Cytotoxicity against human PC3 cells assessed as cell growth after 48 hrs by sulforhodamine B assay; type: functional, cell-based; conditions: Homo sapiens, PC-3, 48 h; outline: as §3
[24] = Antitumor activity against mouse Ehrlich Ascites tumor xenografted in Swiss albino mouse assessed as decrease in tumor weight at 100 mg/kg, ip administered for 9 days (reference value: 1708+/-51.07 mg); type: functional; conditions: route intraperitoneal
[25] = Antitumor activity against mouse EAC cells transplanted in Swiss albino mouse assessed as tumor growth inhibition at 25 mg/kg, ip administered for 9 days (reference value: 4.57+/-0.39 mL); type: functional; conditions: Ehrlich, 216 h, route intraperitoneal, read-out: GI
[26] = Antitumor activity against mouse EAC cells transplanted in Swiss albino mouse assessed as decrease in astic fluid volume at 100 mg/kg, ip administered for 9 days (reference value: 4.57+/-0.39 mL); type: functional, Ehrlich; conditions: route intraperitoneal
[27] = Antitumor activity against mouse EAC cells transplanted in Swiss albino mouse assessed as decrease in astic fluid volume at 25 mg/kg, ip administered for 9 days (reference value: 4.57+/-0.39 mL); type: functional, Ehrlich; conditions: route intraperitoneal
Mus musculus [28] = assay: Toxicity in Swiss albino mouse model of Ehrlich Ascites tumor assessed as mortality at 200 mg/kg, ip administered for 9 days measured on third day; type: organism-based; set-up: dose 200 mg/kg, route intraperitoneal; conditions: in vivo, 216 h
[29] = Antitumor activity against mouse Ehrlich Ascites tumor xenografted in Swiss albino mouse assessed as decrease in tumor weight at 10 mg/kg, ip administered for 9 days (reference value: 1708+/-51.07 mg); type: functional; conditions: route intraperitoneal
[30] = Antitumor activity against mouse Ehrlich Ascites tumor xenografted in Swiss albino mouse assessed as tumor growth inhibition at 100 mg/kg, ip administered for 9 days measured on day 13; type: functional; conditions: route intraperitoneal, read-out: GI
[31] = Partition coefficient, log P of the compound; type: physicochemical; conditions: octanol/water
[32] = Antitumor activity against mouse EAC cells transplanted in Swiss albino mouse assessed as tumor growth inhibition at 50 mg/kg, ip administered for 9 days (reference value: 4.57+/-0.39 mL); type: functional; conditions: Ehrlich, 216 h, route intraperitoneal, read-out: GI
SW-620 [33] = assay: Cell cycle arrest in human SW620 cells assessed as increase in sub-G1 DNA content at 50 uM after 24 hrs using propidium iodide staining by flow cytometry (reference value: 3.45%); type: functional
Mus musculus [34] = assay: Toxicity in ip dosed Swiss albino mouse transplanted with mouse EAC cells assessed as mortality administered for 9 days; type: organism-based, Ehrlich; conditions: in vivo, 216 h; outline: as §2
[35] = Antitumor activity against mouse EAC cells transplanted in Swiss albino mouse assessed as decrease in astic fluid volume at 50 mg/kg, ip administered for 9 days (reference value: 4.57+/-0.39 mL); type: functional, Ehrlich; conditions: route intraperitoneal
Mus musculus [36] = assay: Toxicity in Swiss albino mouse model of Ehrlich Ascites tumor assessed as mortality at 50 mg/kg, ip administered for 9 days measured on second day; type: organism-based; set-up: dose 50 mg/kg, route intraperitoneal; conditions: in vivo, 216 h
Mus musculus [37] = assay: Toxicity in Swiss albino mouse transplanted with EAC cells assessed as mortality at 25 mg/kg, ip administered for 9 days measured on day 4th; type: organism-based, Ehrlich; set-up: dose 25 mg/kg, route intraperitoneal; conditions: in vivo, 216 h; outline: as §2
Mus musculus [38] = assay: Toxicity in Swiss albino mouse model of Ehrlich Ascites tumor assessed as mortality at 25 mg/kg, ip administered for 9 days measured on fourth day; type: organism-based; set-up: dose 25 mg/kg, route intraperitoneal; conditions: in vivo, 216 h
Mus musculus [39] = assay: Toxicity in Swiss albino mouse transplanted with mouse EAC cells assessed as mortality at 25 mg/kg, ip administered for 9 days measured on day 2nd; type: organism-based, Ehrlich; set-up: dose 25 mg/kg, route intraperitoneal; conditions: in vivo, 216 h; outline: as §2
Mus musculus [40] = assay: Toxicity in Swiss albino mouse transplanted with EAC cells assessed as mortality at 50 mg/kg, ip administered for 9 days measured on day 2nd; type: organism-based, Ehrlich; set-up: dose 50 mg/kg, route intraperitoneal; conditions: in vivo, 216 h; outline: as §2
Mus musculus [41] = assay: Toxicity in Swiss albino mouse transplanted with mouse EAC cells assessed as mortality at 50 mg/kg, ip administered for 9 days measured on day 3rd; type: organism-based, Ehrlich; set-up: dose 50 mg/kg, route intraperitoneal; conditions: in vivo, 216 h; outline: as §2

Sequence of Transcription factor p65 (Homo sapiens) (Q04206 whole entry): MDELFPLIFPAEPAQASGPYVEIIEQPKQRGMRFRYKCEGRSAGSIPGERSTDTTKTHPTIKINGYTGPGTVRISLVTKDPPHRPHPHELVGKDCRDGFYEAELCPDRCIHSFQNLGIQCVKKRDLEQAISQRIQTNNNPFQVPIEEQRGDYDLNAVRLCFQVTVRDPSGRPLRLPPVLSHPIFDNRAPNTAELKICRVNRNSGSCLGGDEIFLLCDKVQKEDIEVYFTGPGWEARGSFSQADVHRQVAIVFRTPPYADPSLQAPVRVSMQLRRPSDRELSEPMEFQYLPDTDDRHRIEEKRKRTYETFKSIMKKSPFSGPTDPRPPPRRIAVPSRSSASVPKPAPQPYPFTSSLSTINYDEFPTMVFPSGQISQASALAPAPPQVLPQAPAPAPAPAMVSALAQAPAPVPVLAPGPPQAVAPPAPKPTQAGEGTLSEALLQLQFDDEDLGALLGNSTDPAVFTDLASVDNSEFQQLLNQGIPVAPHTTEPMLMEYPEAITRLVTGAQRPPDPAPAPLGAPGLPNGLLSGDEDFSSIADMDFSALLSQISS

C[C@H]1CC[C@@H]2[C@@H](OC(=O)[C@]23CC(c2c4ccccc4cc4ccccc24)=NO3)[C@]2(C)C(=O)C=C[C@@]12O
Activity (SW-620 [1]): Active
Activity (SW-620 [2]): Active
Activity (Mus musculus [3]): Toxic
inhibition in vivo at 10 mg/kg [4]: 7.74%
Activity (SW-620 [5]): 6.58%
Activity (Ehrlich [6]): Active
Activity [7]: 4.07 mL
Activity [8]: 1332.14 mg
inhibition [9]: Active
Activity (Ehrlich [10]): Active
inhibition in vivo at 100 mg/kg [11]: 60.5%
Activity [12]: 1445.71 mg
Activity (Ehrlich [13]): Active
inhibition in vivo at 50 mg/kg [14]: 22%
Activity (SW-620 [15]): 33.09%
Activity (Ehrlich [16]): Active
growth inhibition (GI) (Ehrlich [17]): Dose-dependent effect
growth inhibition (GI) (Mus musculus [18]): Dose-dependent effect
IC50 (SW-620 [19]): 4.3 µM
IC50 (DU-145): 4.6 µM
inhibition in vivo at 25 mg/kg [20]: 15.4%
inhibition in vivo at 10 mg/kg [21]: 9.44%
Activity (SW-620 [22]): Active
Activity (SW-620 [23]): 33.2%
IC50 (PC-3): 4.9 µM
Activity [24]: 1108.57 mg
inhibition in vivo at 25 mg/kg [25]: 19.2%
Activity [26]: 2.07 mL
Activity [27]: 3.62 mL
Activity (Mus musculus [28]): Toxic
Activity [29]: 1547.14 mg
inhibition in vivo at 100 mg/kg [30]: 35.1%
logP [31]: 3.71
inhibition in vivo at 50 mg/kg [32]: 27.2%
Activity (SW-620 [33]): 55%
Activity (Mus musculus [34]): Toxic
Activity [35]: 2.85 mL

C=C1C(=O)O[C@@H]2[C@H]1CC[C@H](C)[C@]1(O)C=CC(=O)[C@@]21C [PARTHENIN]
Activity (Mus musculus [36]): Toxic
Activity (Mus musculus [37]): Toxic
inhibition in vivo at 10 mg/kg [4]: 12%
Activity (Ehrlich [6]): Active
Activity [7]: 3.92 mL
Activity (Mus musculus [38]): Toxic
Activity (Mus musculus [39]): Toxic
growth inhibition (GI) (Ehrlich [17]): Dose-dependent effect
IC50 (SW-620 [19]): 38.7 µM
IC50 (DU-145): 31.1 µM
inhibition in vivo at 10 mg/kg [21]: 9.69%
Activity (Mus musculus [40]): Toxic
IC50 (PC-3): 40.3 µM
Activity (Mus musculus [41]): Toxic
Activity [29]: 1542.86 mg
Activity (Mus musculus [34]): Toxic
